# This is a sample that favours compounds with a hit; in the whole collection about 0.69% have one here.
# CatB mixtures: human cathepsin B inhibition by mixtures; Purified cathepsin B, AMC dipeptide fluorescence, compound mixtures; inhibition, %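 (ten-compound pools at 5 µM per compound and 50 µM total)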; actives 0.06% (n = 62,000); P07858; in the data active = inhibition above about 22%, passing the limit was not always enough;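 also: 0% = enzyme without compound and 100% = no enzyme blank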
# AP ELISA ortho: orthogonal test for alternative complement pathway inhibitors | inhibition, % at 5 µM | actives 0.08% (n = 62,000) | Human serum alternative complement pathway, LPS-coated ELISA, C3 deposition; tested in compound mixtures | AID 1235;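 active = inhibition above 30% in each of the two pooled mixtures holding the compound, so the lower value exceeds 30%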;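 also: 0% = serum in Mg-EGTA without compound and 100% = EDTA serum blank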
#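 Test system: human serum complement alternative pathway, C3 deposition onto LPS / Medium: Mg2+-EGTA GVB++ buffer containing human serum at 1:15 dilution / Probe or stimulus: Plate-bound LPS / Times: 1 h at 37 °C / Signal: ELISA with HRP anti-human C3 antibody, TMB substrate, absorbance 450 nm / Measure: percent inhibition / Repeats: two pool placements per compound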
# CatS inh: inhibitors of human cathepsin S | recombinant cathepsin S, AMC dipeptide fluorescence, pooled mixtures | inhibition, %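 (tested at 5 µM per compound within 10-compound mixtures)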 | actives 0.06% (n = 62,000) | AID 501; in the data active = inhibition above about 32%, passing the limit was not always enough;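 also: 0% = enzyme without compound and 100% = blank without enzyme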
# Target sequence (P25774 115-331 limits assumed): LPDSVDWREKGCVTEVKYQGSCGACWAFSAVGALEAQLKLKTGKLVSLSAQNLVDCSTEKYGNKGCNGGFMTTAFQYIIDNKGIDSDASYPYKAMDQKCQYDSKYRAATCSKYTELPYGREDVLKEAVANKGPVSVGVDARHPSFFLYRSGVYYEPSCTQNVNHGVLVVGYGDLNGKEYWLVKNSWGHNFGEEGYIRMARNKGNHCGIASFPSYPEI
# Hsp90 inh: displaces geldanamycin probe from tumor Hsp90; inhibition, % at 30 µM; P07900; NCI-N417 lysate Hsp90, Cy3B-geldanamycin FP displacement; actives 0.35% (n = 64,000); AID 429;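 active = inhibition above 50%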;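 also: 0% = tracer plus lysate wells and 100% = tracer alone without lysate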
# CatB block: blocks human cathepsin B protease activity; P07858; purified cathepsin B, fluorogenic substrate, fluorescence; inhibition, %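 (tested at 10 µM)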; actives 0.1% (n = 63,000); AID 453; in the data active = inhibition above about 21%;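 also: 0% = enzyme with no compound and 100% = no enzyme blank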
# CatL block: inhibitors of human cathepsin L | actives 0.17% (n = 58,000) | purified cathepsin L, fluorogenic substrate, fluorescence | P07711 | inhibition, %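 (tested at 10 µM)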; in the data active = inhibition above about 45%;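 also: 0% = enzyme with no compound and 100% = no enzyme blank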
# Target sequence (P07711 114-288 limits assumed): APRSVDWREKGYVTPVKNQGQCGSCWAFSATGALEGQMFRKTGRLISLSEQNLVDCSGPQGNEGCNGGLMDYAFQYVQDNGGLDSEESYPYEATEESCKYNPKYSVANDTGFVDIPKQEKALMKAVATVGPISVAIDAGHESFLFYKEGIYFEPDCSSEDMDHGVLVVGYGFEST
# Target sequence (P07711 292-333 limits assumed): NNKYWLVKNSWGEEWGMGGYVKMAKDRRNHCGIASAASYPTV
# Starred values were filed as active, the others as inactive; . = no result shown; ! = a repeat was not active.
SMILES,CatB mixtures,AP ELISA ortho,CatS inh,Hsp90 inh,CatB block,CatL block
CCn1cc(C(=O)NCc2ccco2)c(=O)c2cc(S(=O)(=O)N3CCCCCC3)ccc21,-2,-2,-1,2,3,-2
COc1cc(NCCN(CC(C)C)CC(C)C)c2ncccc2c1,.,.,.,22,.,.
CCN(CC)C(C)C(=O)N1c2ccccc2Sc2ccccc21 (configuration not stated),.,.,.,3,.,.
COc1cc(C(=O)Nc2cccc(-c3nc4ncccc4o3)c2C)cc(OC)c1OC,-5,31*,-12,-3,-3,0
COC(=O)Sc1nc(N2CCOCC2)c2c(c1C#N)CC(C)(C)OC2,.,.,.,-2,47*,3
O=C(NC1(O)C(=O)c2ccccc2C1=O)c1ccccc1,3,11,-1,73*,1,0
COc1ccc(OC)c(/C=N/c2oc(-c3ccco3)c(-c3ccco3)c2C#N)c1,7,8,17,55*,1,15
CCC(CO)Nc1nc(NCc2ccccc2)c2ncn(C(C)C)c2n1 (configuration not stated),.,.,.,-4,.,.
Cc1cc(C)c2[nH]c(=O)c(C(c3nnnn3C3CCCC3)N3CCOCC3)cc2c1 (configuration not stated),6,2,10,1,3,-9
Cc1ccsc1C=Nc1ccc(O)cc1,-1,19,-6,13,.,.
Cc1cc2c(C)cc(=O)oc2c2c1NCCC2,-23,15,-42,-2,.,.
CCN1CCCC1CN(Cc1cc2ccc(C)c(C)c2[nH]c1=O)C(=O)Nc1ccccc1OC (configuration not stated),-1,-11,-3,-2,0,1
O=C1c2ccccc2C(=O)N1n1c(=O)[nH]c2ccccc2c1=O,2,10,4,-5,4,17
O=C(C1CCN(c2nnc(-n3cccc3)s2)CC1)N1CCN(Cc2ccc3c(c2)OCO3)CC1,-6,-5,6,-1,2,53*
Oc1ccc(C=Nc2cccc3ncccc23)c(O)c1,-8,2,7,9,1,10
Cc1ccc(C)c(C(=O)n2cnnc2N)c1,-18,34*,-34,-4,-3,-18
Cc1ccc(S(=O)(=O)n2nc(OC(=O)C3CCCCC3)cc2N)cc1,-3,15,-7,-4,0,-7
Cc1ccc(S(=O)(=O)n2nc(OC(=O)c3ccco3)cc2N)cc1,59*,-8,19,2,76*,12
CC(C)CN1C(=O)NC(NC(=O)c2ccco2)(C(F)(F)F)C1=O (configuration not stated),-6,7,-2,94*,1,-11
CC(C)(C)C(=O)NC1(C(F)(F)F)C(=O)Nc2c1c(=O)[nH]c(=O)n2Cc1ccco1 (configuration not stated),-5,-1,15,-2,3,-11
COc1cc2cc(C(c3nnnn3C3CCCC3)N3CCCCC3)c(=O)[nH]c2cc1OC (configuration not stated),-21,31*,-32,-1,-2,-15
Cn1c(=O)n(C)c2cc(S(=O)(=O)N3CCOCC3)ccc21,6,2,13,0,6,10
COc1ccc(C2CC(=O)C3=C(C2)Nc2ncnn2C3c2ccccc2)cc1 (configuration not stated),5,-15,12,91*,5,1
CC(C)N=c1cc2n(-c3ccc(Cl)cc3)c3ccccc3nc-2cc1Nc1ccc(Cl)cc1,7,-11,14,98*,10,22
O=C(C1CCN(c2nnc(N3CCCC3=O)s2)CC1)N1CCN(Cc2ccc3c(c2)OCO3)CC1,4,4,11,0,-5,47*
SMILES,CatB mixtures,AP ELISA ortho,CatS inh,Hsp90 inh,CatB block,CatL block
O=C(NCCc1ccccc1)/C(=N\O)c1ccccc1,.,.,.,1,4,-8
COc1ccc(C(=O)C(OC(=O)CNC(=O)c2ccco2)c2ccccc2)cc1 (configuration not stated),12,0,-2,-5,21*,68*
CCOc1ccccc1-n1c(SCC(N)=O)nnc1-c1cccnc1,2,2,7,-1,5,16
COc1cc(S(=O)(=O)N2CCOCC2)ccc1NC(=O)CSc1nnc(N)s1,-7,33*,-14,-5,0,14
Cc1ccc(Cl)cc1N1CCN(C(=O)C2CCN(c3nnc(-n4cccc4)s3)CC2)CC1,5,12,-8,-3,4,4
CCOC(=O)CNS(=O)(=O)c1cc(-c2n[nH]c(=O)c3ccccc23)ccc1C,.,.,.,-3,23*,7
O=C(CN1CCCN(S(=O)(=O)c2ccc(Br)cc2)CC1)Nc1ccc2c(c1)OCO2,8,12,3,-8,-2,51*
CC(C)c1cc(Nc2cccc(O)c2)cc(C(C)C)c1O,5,24,2,72*,-4,-2
O=c1cc(CSc2ccccn2)[nH]c(=O)[nH]1,6,12,41*,-2,2,12
Oc1ccccc1O,.,.,.,52*,.,.
Cc1c(C(=O)O)sc2ncn(C)c(=O)c12,0,-8,11,-4,2,4
C=C1C(C(=O)N2CCOCC2)C1C(=O)N1CCOCC1 (configuration not stated),6,19,-9,1,-6,6
COc1cccc(/C=N/n2c(SC)nnc2-c2ccccc2)c1O,-3,-3,4,0,-3,10
Nc1ccc(C(=O)CSCC(NC(=O)CCC(N)C(=O)O)C(=O)NCC(=O)O)cc1 (configuration not stated),.,.,.,-5,.,.
COCCCNC(=O)CN(c1cccc(Cl)c1)S(C)(=O)=O,-3,2,8,1,1,15
Nc1ncnc2c1ncn2[C@@H]1O[C@H](C(=O)NC2CC2)[C@H](O)C1O (some centres not stated),.,.,.,1,.,.
Clc1ccc(Cn2ncc3c(N4CCOCC4)ncnc32)cc1,6,25,4,-2,4,-3
COc1ccc(N(CC(=O)NCC2CCCO2)S(=O)(=O)c2c(C)noc2C)cc1 (configuration not stated),0,14,2,-1,32*,3
N#C/C(=C\c1ccc(O)c(O)c1)C(=O)NCCc1ccccc1,.,.,.,83*,.,.
CC1CCN(Cc2ccc(NC(=O)C3CCN(c4nnc(-n5cccc5)s4)CC3)cc2)CC1,6,7,.,-4,13,67*
COc1cc(C(=O)NCC(=O)n2nc(C)cc2C)cc(OC)c1OC,.,.,.,-2,3,-2
